The results in this text go back to ChEMBL document CHEMBL3085685, “In vitro and in vivo antileishmanial and trypanocidal studies of new N-benzene- and N-naphthalenesulfonamide derivatives” (J Med Chem, 2013).

Structures are written as SMILES. The source made the active and inactive calls. The rule behind the calls is not given here.

Series [1] concerns Trypanosoma cruzi. Description: Trypanocidal activity against extracellular epimastigote stage of Trypanosoma cruzi CL-B5 assessed as reduction of parasite load after 72 hrs by CPRG-based colorimetric analysis.
The nature of series [2]: Cytotoxicity against mouse J774 cells assessed as reduction of cell viability after 24 hrs by resazurin dye-based fluorometric analysis. In short, it runs like this:
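J774 macrophages in RPMI 1640 with 10% heat-inactivated FBS, seeded at 5 × 10^4 cells/well and attached 24 h at 37 °C, 5% CO2. Medium swapped for drug dilutions for 24 h. Then 2.5 mM resazurin stock added for 3 h, fluorescence read at 535 nm excitation / 590 nm emission. Triplicate; CC50 from probit analysis.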

A further series has as its system Leishmania guyanensis. Description: Leishmanicidal activity against extracellular promastigote stage of Leishmania guyanensis 141/93 assessed as reduction of parasite load after 48 hrs by resazurin dye-based fluorometric analysis. The series is classed as functional, organism-based. Conditions: Leishmania guyanensis, 141/93, 48 h; read-out: IC50. In a few lines:
(§1)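 Log-phase promastigotes cultured in Schneider's medium with 20% heat-inactivated FBS at 26 °C, 2.5 × 10^5 per well. DMSO-dissolved compounds added as 2-fold serial dilutions, final DMSO ≤0.2% (v/v), 48 h at 26 °C. Growth read by 2.5 mM resazurin stock, fluorescence 535/590 nm. Triplicate; IC50 by probit analysis.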

Series [3] concerns Leishmania infantum. Description: Leishmanicidal activity against extracellular promastigote stage of Leishmania infantum MCAN/ES/96/BCN150 assessed as reduction of parasite load after 48 hrs by resazurin dye-based fluorometric analysis. The format is functional, organism-based. As to conditions: Leishmania infantum, MCAN/ES/96/BCN150, 48 h; read-out: IC50. In a few lines:
as §1

The test system of the next series is Leishmania braziliensis. Description: Leishmanicidal activity against extracellular promastigote stage of Leishmania braziliensis 2903 assessed as reduction of parasite load after 48 hrs by resazurin dye-based fluorometric analysis. The format is functional, organism-based. As to conditions: Leishmania braziliensis, 2903, 48 h; read-out: IC50. In a few lines:
as §1

Series [4] relates to Leishmania amazonensis. Description: Leishmanicidal activity against extracellular promastigote stage of Leishmania amazonensis MHOM/Br/79/Maria assessed as reduction of parasite load after 48 hrs by resazurin dye-based fluorometric analysis. The format is functional, organism-based. In short, it runs like this: as §1
Series [5] has as its system Trypanosoma cruzi. Description: Trypanocidal activity against intracellular amastigote stage of Trypanosoma cruzi CL-B5 infected in mouse NCTC-929 cells assessed as reduction of parasite load after 7 days by CPRG-based colorimetric analysis. Conditions: Trypanosoma cruzi, CL-B5, NCTC-929, 168 h; read-out: IC50.
Series [6] is described as follows: Selectivity index, ratio of CC50 for mouse NCTC-929 cells to IC50 for extracellular epimastigote stage of Trypanosoma cruzi CL-B5. The format is functional.
Series [7] has as its system Trypanosoma cruzi. Description: Trypanocidal activity against bloodstream trypomastigote stage of Trypanosoma cruzi Y infected in BALB/c mouse assessed as reduction of parasitemia at 10 mg/kg/day, ip qd administered for 5 days measured on day 10 post-infection by microscopic analysis relative to control. The format is functional. On the set-up: scale not given: the % may be the effect or the level left. As to conditions: route intraperitoneal. In short, it runs like this: (§2)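 Female BALB/c mice (20–24 g) infected ip with 10^4 Y-strain bloodstream trypomastigotes; only parasitemic animals used. Compounds dissolved in DMSO, freshly diluted in propylene glycol, given ip at 10 mg/kg/day for 5 days from 5 dpi, with an untreated group. Parasitemia counted by Pizzi–Brener in 5 μL tail blood at 5, 8, 10 dpi; mortality checked daily to 30 dpi.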

Series [8] has as its system Leishmania infantum. Description: Leishmanicidal activity against intracellular amastigote stage of Leishmania infantum MCAN/ES/96/BCN150 infected in mouse J774 cells assessed as reduction of parasite load after 48 hrs by resazurin dye-based fluorometric analysis. The series is classed as functional, organism-based. In a few lines: (§3)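 J774 macrophages (5 × 10^4/well) infected with stationary promastigotes at 1:10, 24 h at 33 °C then 24 h at 37 °C, 5% CO2, and washed free of promastigotes. Then 2-fold serial dilutions in triplicate for 48 h at 37 °C. Cells lysed with RPMI with 0.048% HEPES and 0.006% SDS, transformed in Schneider's 3 days at 26 °C, resazurin 3 h, fluorescence 535/590 nm.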

The test system of series [9] is Trypanosoma cruzi. Description: Trypanocidal activity against bloodstream trypomastigote stage of Trypanosoma cruzi Y infected in BALB/c mouse assessed as reduction of survival rate at 10 mg/kg/day, ip qd administered for 5 days measured daily until day 30 post-infection. The series is classed as functional, organism-based. In a few lines: as §2
The test system of series [10] is Leishmania amazonensis. Description: Leishmanicidal activity against intracellular amastigote stage of Leishmania amazonensis MHOM/Br/79/Maria infected in mouse J774 cells assessed as reduction of parasite load after 48 hrs by resazurin dye-based fluorometric analysis. The series is classed as functional, organism-based. In short, it runs like this: as §3
A short description of series [11]: Cytotoxicity against mouse NCTC-929 cells assessed as reduction of cell viability after 24 hrs by resazurin dye-based […]. In short, it runs like this: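 NCTC clone 929 fibroblasts in DMEM with 10% FBS and 2 mM L-glutamine, plated at 3 × 10^4 cells/well and grown overnight at 37 °C, 5% CO2. Compounds in fresh medium for 24 h, then 2 mM resazurin solution added for 3 h. Absorbance read at 570 and 595 nm; CC50 taken as 50% viability loss versus untreated cells, by probit analysis.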

In series [12] the test system is Trypanosoma cruzi. Description: Trypanocidal activity against bloodstream trypomastigote stage of Trypanosoma cruzi Y infected in BALB/c mouse assessed as reduction of parasitemia at 10 mg/kg/day, ip qd administered for 3 days measured on day 8 post-infection by microscopic analysis relative to control. The format is functional. On the set-up: scale not given: the % may be the effect or the level left. Conditions: route intraperitoneal. In short, it runs like this:
as §2

Setting [13] is: Leishmania amazonensis, MHOM/Br/79/Maria, 48 h, read-out: IC50.
The mark [14] stands for this setting: Trypanosoma cruzi, CL-B5, 72 h, read-out: IC50.

For `CC1CCCN(S(=O)(=O)c2ccccc2)C1` (stereo unspecified), the IC50 entry in the series on Trypanosoma cruzi [1] is “Not Active”; in the series with Leishmania guyanensis, 54.3 µM; with Leishmania infantum [3], 112 µM; with Leishmania braziliensis, 115 µM; in the series on Leishmania amazonensis [4] (setting [13]) it was 40.9 µM. The CC50 at 24 h in series [2] is at least 300 µM.

Turning to `O=[N+]([O-])c1ccc(S(=O)(=O)Nc2ccc3cn[nH]c3c2)cc1`, the IC50 entry in the series with Trypanosoma cruzi [1] is “Not Active”; in the series on Leishmania guyanensis it was 48.1 µM; in the series on Leishmania infantum [3], 43.3 µM; in the series with Leishmania braziliensis it was 21.7 µM; with Leishmania amazonensis [4] (setting [13]), 60.3 µM. The CC50 at 24 h in series [2] was at least 300 µM.

On to `O=[N+]([O-])c1ccc(S(=O)(=O)Nc2ncccn2)cc1`, for which the IC50 was determined as 156 µM in the series on Trypanosoma cruzi [1] (setting [14]); 46.4 µM with Leishmania guyanensis; 76.4 µM in the series with Leishmania infantum [3]; 48.8 µM in the series on Leishmania braziliensis; 68.6 µM in the series on Leishmania amazonensis [4] (setting [13]). In addition, in [2], the CC50 at 24 h was at least 300 µM.

Regarding `O=[N+]([O-])c1ccc(S(=O)(=O)Nc2ccc3ncsc3c2)cc1`, the IC50 result with Trypanosoma cruzi [1] was “Not Active”; in the series on Leishmania guyanensis, 53.7 µM; with Leishmania infantum [3], 85.5 µM; in the series on Leishmania braziliensis it was 31 µM; with Leishmania amazonensis [4] (setting [13]), 89.6 µM. Besides, the CC50 at 24 h in [2] was at least 300 µM.

Consider `O=[N+]([O-])c1ccc(S(=O)(=O)Nc2cnccn2)cc1`, for which the IC50 with Trypanosoma cruzi [5] is 224 µM; in the series with Trypanosoma cruzi [1] (setting [14]) it was 76.1 µM; in the series on Leishmania guyanensis it was 84.2 µM; in the series on Leishmania infantum [8] (j774) it was “Not Active”; in the series with Leishmania amazonensis [10] (j774), “Not Active”; in the series with Leishmania braziliensis, 61.5 µM. Further, the IC50 result with Leishmania amazonensis [4] was “Not Active”. In addition, the “Ratio CC50/IC50” value in [6] is given as over 4.7. For the same compound, the Activity in the series with Trypanosoma cruzi [7] is given as 57%; in the series on Trypanosoma cruzi [12], 14%. The CC50 at 24 h was at least 300 µM in series [2] and 317 µM in series [11]. The result in the series with Trypanosoma cruzi [9] was inactive.

In the case of `O=S(=O)(Nc1ccc2nccnc2c1)c1ccc(Cl)cc1`, the CC50 at 24 h in series [2] came out at 23.8 µM. The IC50 in the series on Leishmania guyanensis was 25.9 µM; in the series with Leishmania infantum [3] it was 51.5 µM; in the series on Leishmania braziliensis it was 80.9 µM; in the series with Leishmania amazonensis [4] (setting [13]), 46.2 µM.

`CCCCCCCCCCCCCCCCOP(=O)([O-])OCC[N+](C)(C)C` [MILTEFOSINE]: the CC50 at 24 h in series [2] is 136 µM. The IC50 in the series with Leishmania guyanensis came out at 44.6 µM; in the series on Leishmania infantum [3], 17.6 µM; in the series with Leishmania infantum [8] (Leishmania infantum, MCAN/ES/96/BCN150, J774, 48 h, read-out: IC50) it was 23.7 µM; in the series on Leishmania amazonensis [10] (Leishmania amazonensis, MHOM/Br/79/Maria, J774, 48 h, read-out: IC50), 20.9 µM; in the series with Leishmania braziliensis it was 7.6 µM; in the series on Leishmania amazonensis [4] (setting [13]) it was 34.1 µM.

Take `O=S(=O)(Nc1ccc2[nH]ncc2c1)c1cccc2ccccc12`: in series [2], the CC50 at 24 h was 30 µM. The IC50 amounted to 52.8 µM with Leishmania guyanensis, 37.3 µM in the series with Leishmania infantum [3], 39.7 µM in the series on Leishmania braziliensis and 37.7 µM in the series on Leishmania amazonensis [4] (setting [13]).

For the compound `O=S(=O)(Nc1ccc2[nH]ncc2c1)c1ccc(F)cc1`, the IC50 result is “Not Active” in the series with Trypanosoma cruzi [1]; 102 µM with Leishmania guyanensis; 65.4 µM in the series on Leishmania infantum [3]; 86.6 µM in the series with Leishmania braziliensis; 116 µM in the series on Leishmania amazonensis [4] (setting [13]). Besides, in series [2], the CC50 at 24 h was at least 300 µM.

Consider `O=S(=O)(Nc1nccc2ccccc12)c1ccc(Cl)cc1`, for which the IC50 entry with Trypanosoma cruzi [1] is “Not Active”; with Leishmania guyanensis, 4.3 µM; with Leishmania infantum [3] it was 51.4 µM; with Leishmania braziliensis it was 37 µM; in the series with Leishmania amazonensis [4] (setting [13]), 82.8 µM. Also, the CC50 at 24 h in series [2] was at least 300 µM.

For `O=[N+]([O-])c1ccc(S(=O)(=O)Nc2ccc3[nH]ncc3c2)cc1`, in series [2], the CC50 at 24 h turned out to be 133 µM. Also, the IC50 in the series with Leishmania guyanensis came out at 140 µM; in the series on Leishmania infantum [3] it was 61.3 µM; in the series on Leishmania braziliensis, 80.8 µM; in the series on Leishmania amazonensis [4] (setting [13]) it was 66.7 µM.
